This passage reports IC50 and Kd results from ChEMBL document CHEMBL1131443, “Development of dual-acting agents for thromboxane receptor antagonism and thromboxane synthase inhibition. 3. Synthesis and biological activities of oxazolecarboxamide-substituted omega-phenyl-omega-(3-pyridyl)alkenoic acid derivatives and related compounds” (J Med Chem, 1998).

As usually defined, the IC50 is the concentration at which inhibition is half-maximal. For orientation: Kd means the equilibrium constant for the complex coming apart. Lower therefore signals higher affinity.

The species named for assay [1] is Homo sapiens. The assay can be described thus: Inhibition of U-46,619 (1 uM)-induced platelet aggregation in human platelet-rich plasma(PRP). In kind it is functional. The gist of the method:
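Citrated blood (1/10 volume 3.8% trisodium citrate) from volunteers free of platelet-affecting medication for 10 days; PRP spun at 100g for 12 min. Compound or vehicle preincubated with PRP for 1 min at 37 °C. Aggregation induced with U46619 and followed for 3 min.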

Assay [2] deals with T1, Thromboxane A2 receptor (Homo sapiens, UniProt P21731).
T1 sequence (P21731 whole entry): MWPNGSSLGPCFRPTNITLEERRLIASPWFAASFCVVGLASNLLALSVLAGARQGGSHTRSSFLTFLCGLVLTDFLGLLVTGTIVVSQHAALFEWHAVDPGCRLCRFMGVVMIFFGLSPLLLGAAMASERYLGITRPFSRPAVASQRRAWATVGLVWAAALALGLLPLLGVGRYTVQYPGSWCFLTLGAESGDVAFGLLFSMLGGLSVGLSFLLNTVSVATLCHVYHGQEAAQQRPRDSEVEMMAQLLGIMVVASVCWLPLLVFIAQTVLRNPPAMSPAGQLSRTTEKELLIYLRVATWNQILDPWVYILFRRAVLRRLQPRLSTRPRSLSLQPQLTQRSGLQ
The assay can be described thus: In vitro for antagonistic activity against […]. In kind it is functional. The gist of the method:
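Buffer was 10 mM Hepes, 2 mM CHAPS and 10 μM indomethacin, pH 7.4. Competitor range 10^-10 to 10^-5 M; incubation 30 °C for 30 min; stopped with ice-cold 25 mM Tris pH 7.4 and filtered. Nonspecific binding taken with 10 μM SQ29548. Run in triplicate.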

The target of assay [3] is T2, Thromboxane-A synthase (Homo sapiens, UniProt P24557).
T2 sequence (P24557 whole entry): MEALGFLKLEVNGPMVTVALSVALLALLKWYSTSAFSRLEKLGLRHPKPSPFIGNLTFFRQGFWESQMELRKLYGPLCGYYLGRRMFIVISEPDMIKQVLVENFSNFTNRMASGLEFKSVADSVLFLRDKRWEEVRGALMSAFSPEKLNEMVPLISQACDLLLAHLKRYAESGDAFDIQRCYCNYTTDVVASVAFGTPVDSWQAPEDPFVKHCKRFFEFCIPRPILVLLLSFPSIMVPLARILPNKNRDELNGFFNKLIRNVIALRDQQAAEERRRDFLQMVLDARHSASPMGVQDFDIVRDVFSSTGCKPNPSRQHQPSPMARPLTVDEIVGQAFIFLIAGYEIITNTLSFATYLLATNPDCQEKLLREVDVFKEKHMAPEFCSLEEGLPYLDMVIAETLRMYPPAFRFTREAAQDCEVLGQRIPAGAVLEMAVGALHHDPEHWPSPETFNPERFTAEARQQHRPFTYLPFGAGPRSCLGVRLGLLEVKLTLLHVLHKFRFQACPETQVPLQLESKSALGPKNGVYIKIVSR
Nature of the assay: In vitro for inhibitory activity against thromboxane synthase. The gist of the method:
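Compound or vehicle incubated with whole human blood for 30 min at 37 °C, then serum was prepared. Serum TXB2, the stable TXA2 metabolite, was measured by radioimmunoassay. Run in triplicate.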

In assay [1], `CC(OCCCNC(=O)c1coc(-c2ccc(/C(=C\CCCCC(=O)O)c3cccnc3)cc2)n1)C1CCCCC1` (configuration not stated) returned an IC50 of 5000 nM.

On to `O=C(O)CCCC/C=C(\c1ccc(-c2nc(C(=O)NCCCCOc3ccccc3)co2)cc1)c1cccnc1`, for which half-maximal inhibition in assay [1] (IC50) required 500 nM.

As for `O=C(O)CCCC/C=C(\c1ccc(-c2nc(C(=O)NCCc3ccccc3)co2)cc1)c1cccnc1`, binding in assay [2] was put at a Kd of 82.4 nM. In addition, 9.4 nM corresponded to half-maximal inhibition in assay [3] (IC50).

`COc1ccc(CCCNC(=O)c2coc(-c3ccc(/C(=C\CCCCC(=O)O)c4cccnc4)cc3)n2)cc1`: in assay [2], the dissociation constant (Kd) came out at 119 nM. The same compound had a half-maximal inhibitory concentration (IC50) in assay [3] of 2.7 nM.

The compound `O=C(O)CCCC/C=C(\c1ccc(-c2nc(C(=O)N[C@@H]3C[C@H]3c3ccccc3)co2)cc1)c1cccnc1` registered an IC50 in assay [1] of 5000 nM.

`O=C(O)CCCC/C=C(\c1ccc(-c2nc(C(=O)NCCOCc3ccccc3)co2)cc1)c1cccnc1` yielded a Kd in assay [2] of 156 nM. The compound also gave a half-inhibitory concentration (IC50) in assay [3] of 47.5 nM.

In turn, `O=C(O)CCCC/C=C(\c1ccc(-c2nc(C(=O)NCCCCC3CCCCC3)co2)cc1)c1cccnc1` gave a half-inhibitory concentration (IC50) in assay [1] of 400 nM.

As to `O=C(O)CCCC/C=C(\c1ccc(-c2nc(C(=O)NCCOCC3CCCCC3)co2)cc1)c1cccnc1`, in assay [2], the affinity, expressed as Kd, was 43.3 nM. For the same compound, in assay [3], the half-inhibitory concentration (IC50) worked out at 36.7 nM.

In turn, `CCOCCCNC(=O)c1coc(-c2ccc(/C(=C\CCCCC(=O)O)c3cccnc3)cc2)n1` had a Kd in assay [2] of 1400 nM.

In the case of `O=C(O)CCCC/C=C(\c1ccc(-c2nc(C(=O)NCCCN3CCOCC3)co2)cc1)c1cccnc1`, the half-inhibitory concentration (IC50) in assay [3] is 50.8 nM.

`O=C(O)CCCC/C=C(\c1ccc(-c2nc(C(=O)NS(=O)(=O)c3ccc(Cl)cc3)co2)cc1)c1cccnc1` showed an IC50 in assay [1] of 4000 nM.

Consider `O=C(O)CCCCO/N=C(/c1cccnc1)c1cccc(C(F)(F)F)c1` [RIDOGREL], for which the Kd in assay [2] was 8000 nM. The same compound had an IC50 in assay [3] of 14.7 nM.
